# Laboratory results as given in the EternaBench riboswitch data.
# System: MS2 coat protein
# Experiment: apparent Kd, MS2 coat protein; higher = weaker binding; RNA-MaP array
# How it was run: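 For each design, the apparent Kd is the median of binding-curve fits across its clusters. Designs measured on fewer than 10 clusters were dropped. The RNAs were transcribed from sequenced DNA templates on an Illumina sequencing chip and incubated at room temperature, with or without input ligand, with fluorescently labeled MS2 coat protein at 1.5 nM to 3 μM.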
# [1] = designed as: OFF switch for flavin mononucleotide, no ligand
# [2] = ligand present: flavin mononucleotide, designed as: OFF switch for flavin mononucleotide
# [3] = designed as: ON switch for flavin mononucleotide, no ligand
# [4] = ligand present: flavin mononucleotide, designed as: ON switch for flavin mononucleotide
# [5] = designed as: ON switch for theophylline, no ligand
# [6] = ligand present: theophylline, designed as: ON switch for theophylline
sequence,measurement,setting,value
AUGAUCAUAGUAAGGAUAUCCGGACCAAUAGCAAAGGAGAAGGUACAUGAGGAUCACCCAUGUUUAUUAAUACU,apparent Kd,[1],9.11 nM
same,apparent Kd,[2],9.98 nM
ACAUGAGGAUCACCCAUGUACCAAGAACAUUGAUGCCUCCGAGAGGAUAUUUGCGGUAUAACACUAAAGAAGGCUCUACAAGUA,apparent Kd,[1],7.95 nM
same,apparent Kd,[2],7.31 nM
UAAGCGUUAGGAUAUACAAAACGAAGAAAGUGAUUCAGAAUACAUGAGGAUCACCCAUGUAGAAGGAACGGGUA,apparent Kd,[1],17.7 nM
same,apparent Kd,[2],24.2 nM
UCCCUGCAAGGAUAUACAUGAGGAUCACCCAUGUUUACACACGAAAAUUUGGAGAUAGGUAGAAGGUGCAUUUU,apparent Kd,[1],12.6 nM
same,apparent Kd,[2],11.8 nM
AAACCAUCAAACACAUGAGGAUCACCCAUGUCUAAAGAAAUGUAGGAUAUGUAAUACCUAGUCAAACAGAAGGACAUUCAAGAU,apparent Kd,[3],9.39 nM
same,apparent Kd,[4],8.35 nM
UGCCCUACAUGAGGAUCACCCAUGUACAUAACAUGAGUGCGCAGAAGGUAUGCGUUGAAGAGCCAUAAGGAUAUGCAAACCGUC,apparent Kd,[3],114 nM
same,apparent Kd,[4],71.1 nM
GCACGACAUGAGGAUCACCCAUGUGAGGAUAUACUACAUCAGGAACACGCUAUGCACGGUAGAAGGCACGGGAG,apparent Kd,[1],16.4 nM
same,apparent Kd,[2],15.6 nM
CUCGUCAACUCGGCCGCCACUGACGUGUGGUCAGGCCUGUAGAAACACAUGAGGAUCACCCAUGUCAGGACCGGGAGCUUUAUUA,apparent Kd,"designed as: OFF switch for tryptophan, no ligand",46.9 nM
same,apparent Kd,"ligand present: tryptophan, designed as: OFF switch for tryptophan",58.2 nM
CACCGGAAUGGAGGAUAUCCUACACAUGAGGAUCACCCAUGUUAUUUAUAGCUAUUAAAAGUUCGGGAGAAGGCCAAGCGAUUC,apparent Kd,[3],28.7 nM
same,apparent Kd,[4],13.2 nM
AAUAAACGAGGAUAUACAGAUCAAGAUUAUCUAGUGAUCCUACAUGAGGAUCACCCAUGUAGAAGGCGAGAACA,apparent Kd,[1],51.1 nM
same,apparent Kd,[2],66.7 nM
ACACAUGAGGAUCACCCAUGUAGAUAUGGGCUCACUAUCACUAGAAGGACUUUGCUCUCUUGGAAGUAGGAUAUAGUACGCUGG,apparent Kd,[1],163 nM
same,apparent Kd,[2],134 nM
UCGCGCUAAGGAUAUACUAUAAGCCACAUGAGGAUCACCCAUGUUAUAUACAUGUCCUCGGUAGAAGGUAGCCGGA,apparent Kd,[1],48.6 nM
same,apparent Kd,[2],50.2 nM
CAAGCAUGAGAGAAGGUCCCAUCUAAACAUGAGGAUCACCCAUGUGAUACGGUGCUAUUGUGAAGGAAGGAUAUCUCAGUUAAU,apparent Kd,[3],61.7 nM
same,apparent Kd,[4],16.8 nM
GGGUGACAUGAGGAUCACCCAUGUCAGGAUAUGGACUCGAAAUUAGGUAUGAAUCACGCCAGAAGGGACCGGGC,apparent Kd,[1],55 nM
same,apparent Kd,[2],44 nM
UCAUUUUUCACGGCCGCCACUUCAAGGUCCUGAGGCUGGGCAACACAUGAGGAUCACCCAUGUCGAAGGACCGGGUGAAGCUACC,apparent Kd,"designed as: ON switch for tryptophan, no ligand",114 nM
same,apparent Kd,"ligand present: tryptophan, designed as: ON switch for tryptophan",183 nM
CAUGAUAAGUUGGAUACCAGCAUAUGGAACAACAUGAGGAUCACCCAUGUCAAAUGACAUUGCCCUUGGCAGCCACCUACUGUCA,apparent Kd,[5],20.3 nM
same,apparent Kd,[6],11.1 nM
UAACAUGAGGAUCACCCAUGUACGAAGAGGGAAAGAAAAGUCAAGGAUAUGCGGAUUUAACUAGCGCAGAAGGUGAUCUAAGUU,apparent Kd,[3],230 nM
same,apparent Kd,[4],114 nM
UCAGCUAGACAGGAUAUAGAGAAUCAAGAACAGCUAGAAGGGUCAACAUGAGGAUCACCCAUGUGGUGGUACUG,apparent Kd,[1],477 nM
same,apparent Kd,[2],445 nM
GUACGGUGAGGAUAUCGUUAAGAUGUGGACAGGCCUACAUACGAGAAGGCACAUGAGGAUCACCCAUGUUCAUA,apparent Kd,[1],21.5 nM
same,apparent Kd,[2],18.8 nM
AUGCUUAAAAUGCUCAAACAUGAGGAUCACCCAUGUGAGGUCAAGGAUAUUAUUUAACUUGUUUAUAAGAAGGUGACCGAAUGA,apparent Kd,[3],61.1 nM
same,apparent Kd,[4],18.7 nM
CCGCCCUACCGCGAUACCAGUACGGCAGUUAACAUGAGGAUCACCCAUGUGCAAACAUAAUACCCUUGGCAGCGCCUGAAUCCAU,apparent Kd,[5],17.7 nM
same,apparent Kd,[6],17.3 nM
CUCCCACUAUCUGAUACCAGAGGAUAAACGUAGACUGGGAACAUGAGGAUCACCCAUGUCCUCCCUUGGCAGCAGGACUUAUCUC,apparent Kd,"designed as: OFF switch for theophylline, no ligand",21.9 nM
same,apparent Kd,"ligand present: theophylline, designed as: OFF switch for theophylline",38.3 nM
CCAAGCAUAAUAGAUACCAGUCGUAUACCUCCAACAUGAGGAUCACCCAUGUGCUCAGUUGACCCUUGGCAGCUAUGCCUAUAGA,apparent Kd,[5],39.6 nM
same,apparent Kd,[6],25.8 nM
